BindingDB's records for doi:10.1021/jm9008532 (Universite Catholique De Louvain, 2009)
pIC50: −log10 of the molar value.

Biological target: T1, Fatty-acid amide hydrolase 1 (Homo sapiens, UniProt O00519)
T1 sequence (O00519 whole entry): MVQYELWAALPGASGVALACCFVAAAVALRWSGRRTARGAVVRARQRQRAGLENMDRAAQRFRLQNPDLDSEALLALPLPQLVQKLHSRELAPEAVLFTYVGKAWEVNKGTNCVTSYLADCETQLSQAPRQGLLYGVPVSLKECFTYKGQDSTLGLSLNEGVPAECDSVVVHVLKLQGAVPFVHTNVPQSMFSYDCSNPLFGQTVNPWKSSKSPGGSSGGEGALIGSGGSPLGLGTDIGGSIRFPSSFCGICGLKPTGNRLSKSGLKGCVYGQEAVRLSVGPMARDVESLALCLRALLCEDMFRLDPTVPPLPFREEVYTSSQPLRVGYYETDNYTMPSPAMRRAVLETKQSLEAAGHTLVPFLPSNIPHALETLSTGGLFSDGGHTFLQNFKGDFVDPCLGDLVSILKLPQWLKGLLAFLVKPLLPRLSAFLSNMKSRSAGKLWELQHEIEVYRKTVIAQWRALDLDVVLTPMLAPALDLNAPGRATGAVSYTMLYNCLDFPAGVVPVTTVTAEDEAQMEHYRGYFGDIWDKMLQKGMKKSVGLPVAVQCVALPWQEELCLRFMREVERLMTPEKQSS
Assay: Inhibition of human recombinant FAAH using [3H]anandamide by competitive hydrolysis assay
In short: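 Compounds were added in DMSO, with DMSO alone as control, plus [3H]-AEA at 2 μM final, 37 °C for 10 min. The reaction was stopped on ice with cold chloroform/methanol (1:1), and the aqueous phase was counted by LSC with the buffer-only blank subtracted. IC50 is the mean of three independent experiments.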

`CC(=O)O[C@@H]1[C@@H]([C@@H](C)OC(=O)CCc2ccccc2)C(=O)N1C(=O)CCc1ccccc1` [1-(3-Phenylpropanoyl)-(3R,4R)-3-[1(R)-(3-phenylpropanoyloxy)-ethyl]-4-(acetoxy)-azetidin-2-one] gave a pIC50 of 5.66.
